Laboratory results reported in ChEMBL document CHEMBL2331214, “Structure-Based Design and Synthesis of an HIV-1 Entry Inhibitor Exploiting X-Ray and Thermodynamic Characterization” (ACS Med Chem Lett, 2013).
pIC50, pKd: −log10 of the molar value.

What was measured:
[1] = system: Human immunodeficiency virus 1; assay: Activation of HIV1 isolate YU2 infectivity in CD4 negative dog CF2Th cells expressing CCR5 by luciferase reporter gene assay relative to TS-2-224; assay type: organism-based; conditions: human immunodeficiency virus 1, cf2th
[2] = Binding affinity to HIV1 full length gp120 by isothermal titration calorimetric assay; set-up: species or system Human immunodeficiency virus 1
How it was run: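 ITC titration of full-length monomeric gp120 with ligand at 25 °C.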

[3] = Inhibition of HIV1 isolate YU2 gp120 binding to human CD4 expressed in dog CF2Th cells coexpressing CCR5 after 2 to 4 hrs by luciferase reporter gene assay; assay type: cell-based, Human immunodeficiency virus type 1 (isolate YU2)
How it was run: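 HIV-1 YU2 infection of Cf2Th cells expressing CD4 and CCR5; the IC50 is for inhibition of viral entry.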

[4] = Inhibition of AMLV gp120 binding to human CD4 expressed in canine CF2Th cells coexpressing CCR5 after 2 to 4 hrs by luciferase reporter gene assay; assay type: cell-based, Amphotropic murine leukemia virus
[5] = system: Human immunodeficiency virus 1; assay: Activation of HIV1 isolate YU2 infectivity in CD4 negative dog CF2Th cells expressing CCR5 by luciferase reporter gene assay relative to NBD556; assay type: organism-based; conditions: human immunodeficiency virus 1, cf2th
How it was run: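 HIV-1 YU2 infection of CD4-negative Cf2Th-CCR5 cells; relative activation of viral infectivity is normalized to the reference CD4-mimetic agonist.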

[6] = system: Human immunodeficiency virus 1; assay: Antiviral activity against 0.01 to 0.1 MOI HIV1 Env-pseudovirus Clade C infected in human TZM-bl cells after 30 mins by luciferase assay; assay type: functional, organism-based; conditions: Human immunodeficiency virus 1, Clade C, 0.5 h
How it was run: (§1)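 Neutralization breadth is tested against a panel of 42 diverse Tier 2 clade B and C Env-pseudoviruses. IC50 values are summarized as geometric mean titers for the sensitive strains.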

[7] = system: Human immunodeficiency virus 1; assay: Antiviral activity against 0.01 to 0.1 MOI HIV1 Env-pseudovirus Clade B infected in human TZM-bl cells after 30 mins by luciferase assay; assay type: functional, organism-based; conditions: Human immunodeficiency virus 1, Clade B, 0.5 h; how it was run: as §1

N=C(N)N[C@H]1Cc2ccccc2[C@@H]1NC(=O)C(=O)Nc1ccc(Cl)c(F)c1.O=CO
fold change (FC) [1]: 0.1 | pKd [2]: 6.60 | pIC50 [3]: 4.64 | pIC50 [4]: < 4.00

N=C(N)N[C@@H]1Cc2ccccc2[C@H]1NC(=O)C(=O)Nc1ccc(Cl)c(F)c1.O=CO
fold change (FC) [1]: 0 | pKd [2]: 6.52 | pIC50 [3]: 4.67 | pIC50 [4]: < 4.00

N=C(N)NCC[C@@H]1Cc2ccccc2[C@H]1NC(=O)C(=O)Nc1ccc(Cl)c(F)c1.O=CO
pKd [2]: 5.70 | pIC50 [3]: 4.16 | fold change (FC) [5]: 0 | pIC50 [4]: < 4.00

N=C(N)NC[C@@H]1Cc2ccccc2[C@H]1NC(=O)C(=O)Nc1ccc(Cl)c(F)c1.O=CO
pKd [2]: 5.21 | pIC50 [3]: 4.42 | fold change (FC) [5]: 0.11 | pIC50 [4]: < 4.00

N=C(N)NCC[C@H]1Cc2ccccc2[C@@H]1NC(=O)C(=O)Nc1ccc(Cl)c(F)c1.O=CO
pKd [2]: 6.47 | pIC50 [3]: 4.55 | fold change (FC) [5]: 0.17 | pIC50 [4]: < 4.00

N=C(N)NC[C@H]1Cc2ccccc2[C@@H]1NC(=O)C(=O)Nc1ccc(Cl)c(F)c1.O=CO
pIC50 [6]: 4.85 | pKd [2]: 6.96 | pIC50 [3]: 5.64 | fold change (FC) [5]: 0 | pIC50 [4]: < 4.00 | pIC50 [7]: 5.77

N=C(N)NCC1Cc2ccccc2C1NC(=O)C(=O)Nc1ccc(Cl)c(F)c1 (racemic)
pIC50 [3]: 4.99
